In brackets after ≈: the same amount, converted by molar mass. Activity calls are given as the source filed them. The calls are words filed in the database; no cut-off is given here.

The subject of test [1] is Escherichia coli. In words: Antimicrobial activity against Escherichia coli KD1397 containing tolC::Tn10 gyrA+ mutant by agar or broth dilution method. In kind it is functional. The method in brief: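 MIC by agar or broth dilution in LB, 37°C: 10^4–10^5 CFU applied to plates or broth cultures with serial compound concentrations. Colonies counted after 2 days, or turbid growth scored after 1 day. MIC99 is the minimal concentration blocking colony formation by 99%, interpolated from log-log plots.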
(In general: Broth dilution looks for growth in wells or tubes with falling amounts of substance.)

In test [2] the test system is Escherichia coli. In words: Antimicrobial activity against Escherichia coli KD1397 containing tolC::Tn10 gyrA+ mutant assessed as bactericidal activity. In kind it is functional. A digest of the protocol:
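Liquid-culture lethality: 5 × 10^6 CFU/ml aliquots exposed 20 h to a range of compound concentrations; survivors counted by dilution and plating on drug-free LB agar, overnight at 37°C. MBC taken as the concentration lowering survival by 99.9%.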

In test [3] the test system is Escherichia coli. In words: Ratio of MBC to MIC99 in Escherichia coli KD1397 containing tolC::Tn10 gyrA+ mutant. In kind it is functional. A digest of the protocol:
(§1)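 MBC (99.9% kill after 20 h in liquid at 5 × 10^6 CFU/ml, survivors plated on drug-free agar) divided by MIC99 (99% block of colony formation, agar or broth dilution with 10^4–10^5 CFU, log-log interpolation); efflux-deficient tolC strain for line 4, wild-type DM4100 for line 5.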

The subject of test [4] is Escherichia coli. In words: Ratio of mutant prevention concentration to MIC99 for Escherichia coli KD1397 containing tolC::Tn10 gyrA+ mutant. In kind it is functional.
The subject of test [5] is Escherichia coli. Put plainly: Antimicrobial activity against wild type Escherichia coli DM4100 by agar or broth dilution method. The class given is functional. A digest of the protocol: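 K-12 strain grown in LB at 37°C; 10^4–10^5 CFU applied to agar plates or broth with a dilution series of compound; colonies counted after 2 days or turbidity scored after 1 day. MIC99 is the concentration blocking colony formation by 99%, interpolated from log-log plots.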

The test system of test [6] is Escherichia coli. Put plainly: Antimicrobial activity against wild type Escherichia coli DM4100 assessed as bactericidal activity. The class given is functional. A digest of the protocol: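 Liquid-culture killing: E. coli at 5 × 10^6 CFU/ml exposed 20 h to a range of drug concentrations, survivors counted by dilution and plating on drug-free agar incubated overnight at 37°C; MBC taken as concentration lowering survival by 99.9%.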

For test [7], the system named is Escherichia coli. In words: Ratio of MBC to MIC99 in wild type Escherichia coli DM4100. The class given is functional. A digest of the protocol: as §1
Test [8] deals with Escherichia coli. In words: Ratio of mutant prevention concentration to MIC99 for wild type Escherichia coli DM4100. The class given is functional. The method in brief:
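Population analysis: stationary-phase DM4100 from LB spread on agar plates spanning a broad drug range; colonies counted, passaged on drug-free agar, then retested at the selecting concentration to confirm resistance. MPC is the concentration blocking colony formation from 10^10 CFU, expressed relative to MIC99.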

The test system of test [9] is Escherichia coli. In words: Reduction quinolone resistant mutation in wild type Escherichia coli DM4100 assessed as decrease in recovery of resistant bacterial mutant colonies at 2 times MIC by agar plate assay. The class given is functional, organism-based.
For test [10], the system named is Escherichia coli. Put plainly: Reduction quinolone resistant mutation in wild type Escherichia coli DM4100 assessed as decrease in recovery of resistant bacterial mutant colonies at 5 times MIC by agar plate assay. In kind it is functional, organism-based. A digest of the protocol:
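Same agar-plate accumulation assay at 5× MIC99 with an inoculum of 10^9 CFU. Drug added to molten LB agar, incubated at 37°C, and cumulative colonies scored at daily intervals. Repeated with inocula of 8 × 10^6 to 10^10 CFU in two replicate experiments.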

Test [11] deals with Escherichia coli. In words: Antimicrobial activity against wild type Escherichia coli DM4100 assessed as decrease in bacterial survival at 3 times MIC by agar plate method. In kind it is functional, organism-based. The method in brief:
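DM4100 (10^4 to 10^8 CFU) spread on quartered agar plates with drug at three times MIC; at various times a quarter excised, washed with LB, cells pelleted (5,000 × g, 5 min), diluted onto drug-free agar at 37°C, colonies counted at 24 and 48 h. Survival relative to untreated input, corrected for resistant mutants scored on 0.02 μg/ml ciprofloxacin agar; two replicate experiments.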

Test [12] relates to Escherichia coli. Put plainly: Reduction quinolone resistant mutation in wild type Escherichia coli DM4100 assessed as decrease in recovery of resistant bacterial mutant colonies by agar plate assay. The class given is functional, organism-based. The method in brief: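 Drug added to molten LB agar; 10^4–10^10 CFU of E. coli applied and incubated at 37°C for up to 2 weeks, with cumulative colonies counted daily. Day-1 colonies are taken as the preexisting-mutant baseline. Drug concentration is normalized to MIC99.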

One may read the MIC99 as the lowest concentration that inhibits either 99% of growth or 99% of the strains tested, depending on the study. A lower MIC99 goes with higher susceptibility. Usually MBC stands for the lowest tested concentration that kills the bacteria rather than only halting them. For `COc1c(N2CC[C@@H](CN)C2)c(F)cc2c(=O)c(C(=O)O)cn(C3CC3)c12`, the MIC99 with Escherichia coli [1] worked out at 0.004 µg/mL (≈ 0.0107 µM). In addition, in the test with Escherichia coli [2], the minimal bactericidal concentration (MBC) stood at 0.01 µg/mL (≈ 0.0266 µM). The Ratio in the test with Escherichia coli [3] is 2.5; with Escherichia coli [4] it was 8.

In the case of `CCN1CCN(c2cc3c(cc2F)c(=O)c(C(=O)O)cn3C2CC2)CC1` [ENROFLOXACIN], the MIC99 in the test with Escherichia coli [5] was 0.022 µg/mL (≈ 0.0612 µM). Further, the MBC in the test on Escherichia coli [6] came to 0.07 µg/mL (≈ 0.195 µM). Moreover, the figures for the Ratio in the test with Escherichia coli [7] and in the test on Escherichia coli [8] were 3.2 and 15, respectively. Further, the inhibition entry with Escherichia coli [9], in the test with Escherichia coli [10] and with Escherichia coli [11] was “Active” throughout.

`CCN1CCN(c2c(F)cc3c(=O)c(C(=O)O)cn(C4CC4)c3c2OC)CC1` registered an MIC99 in the test with Escherichia coli [5] of 0.14 µg/mL (≈ 0.36 µM). Also, the MBC in the test on Escherichia coli [6] amounted to 0.27 µg/mL (≈ 0.693 µM). Also, the Ratio in the test on Escherichia coli [7] is recorded as 1.9; in the test with Escherichia coli [8], 7. Besides, the inhibition entry in the test on Escherichia coli [9], in the test with Escherichia coli [10] and in the test with Escherichia coli [11] was “Active” each time.

In the case of `CCC1CN(c2cc3c(cc2F)c(=O)c(C(=O)O)cn3C2CC2)CCN1` (configuration not stated), the MIC99 with Escherichia coli [5] turned out to be 0.045 µg/mL (≈ 0.125 µM). In the test on Escherichia coli [6], the MBC was 0.16 µg/mL (≈ 0.445 µM). Moreover, the Ratio in the test on Escherichia coli [7] amounted to 3.5; with Escherichia coli [8] it was 10. In addition, the inhibition result in the test on Escherichia coli [9], in the test with Escherichia coli [10] and with Escherichia coli [11] was “Active” throughout.

For `CCn1cc(C(=O)O)c(=O)c2ccc(C)nc21`, in the test with Escherichia coli [12], the inhibition result is “Dose-dependent effect”.

Turning to `COc1c(N2CC[C@@H](CN)C2)c(F)cc2c(=O)n(N)c(=O)n(C3CC3)c12`, the MIC99 against Escherichia coli [1] was 0.5 µg/mL (≈ 1.38 µM). The MBC in the test on Escherichia coli [2] came out at 1 µg/mL (≈ 2.75 µM). Besides, the values for the Ratio in the test on Escherichia coli [3] and with Escherichia coli [4] were 2 and 3, respectively.

In the case of `CCC1CN(c2c(F)cc3c(=O)c(C(=O)O)cn(C4CC4)c3c2OC)CCN1` (configuration not stated), the MIC99 against Escherichia coli [5] was determined as 0.11 µg/mL (≈ 0.282 µM). In the test on Escherichia coli [6], the MBC came out at 0.33 µg/mL (≈ 0.847 µM). The Ratio with Escherichia coli [7] was determined as 3; in the test with Escherichia coli [8], 6. In addition, the inhibition result in the test with Escherichia coli [9], in the test on Escherichia coli [10] and with Escherichia coli [11] was “Active” each time.

The values above are taken from ChEMBL document CHEMBL1212737, “Novel approach for comparing the abilities of quinolones to restrict the emergence of resistant mutants during quinolone exposure” (2010).
